The target in series [1] is T1, Solute carrier family 15 member 1 (Homo sapiens, UniProt P46059).
T1 sequence (P46059 whole entry): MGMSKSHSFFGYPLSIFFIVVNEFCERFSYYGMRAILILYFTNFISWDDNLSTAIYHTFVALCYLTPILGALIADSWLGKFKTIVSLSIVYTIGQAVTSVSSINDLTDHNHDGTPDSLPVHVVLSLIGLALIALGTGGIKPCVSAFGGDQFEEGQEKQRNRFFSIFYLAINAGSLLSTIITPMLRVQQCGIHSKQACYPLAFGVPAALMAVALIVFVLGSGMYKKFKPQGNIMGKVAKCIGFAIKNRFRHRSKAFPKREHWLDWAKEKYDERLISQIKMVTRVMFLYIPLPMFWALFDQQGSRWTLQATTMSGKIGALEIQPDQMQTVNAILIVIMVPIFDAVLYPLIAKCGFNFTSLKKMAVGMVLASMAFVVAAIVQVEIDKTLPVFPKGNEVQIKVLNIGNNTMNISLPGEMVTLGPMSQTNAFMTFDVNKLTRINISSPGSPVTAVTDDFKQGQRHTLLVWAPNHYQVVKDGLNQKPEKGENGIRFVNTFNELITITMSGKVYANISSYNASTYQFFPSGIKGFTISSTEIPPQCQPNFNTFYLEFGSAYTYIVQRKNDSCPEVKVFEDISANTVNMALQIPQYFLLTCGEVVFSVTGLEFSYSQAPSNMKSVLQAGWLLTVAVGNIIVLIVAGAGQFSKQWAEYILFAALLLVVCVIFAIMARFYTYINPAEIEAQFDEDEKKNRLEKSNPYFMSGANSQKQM
The series is described as follows: Drug uptake in CHOK1 cells expressing human PEPT1 by HPLC coupled with radiodetection analysis. Type of series: ADME, cell-based. To be noted: cho-k1, TDE = time-dependent effect. An outline of the steps: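 Accumulation of [14C]oseltamivir or its carboxylate in CHO-PEPT1 versus CHO-K1 cells. Conditions varied: KH buffer (with MES) or Hanks' balanced salt solution, pH 5 or 6 readjusted after substrate addition, 30 s to 15 min at 37°C. Uptake was quenched with ice-cold PBS-BSA, followed by Triton X-100 lysis, scintillation counting, and BCA protein normalization. HPLC-radiodetection checked ester stability.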

Series [2] addresses T1, Solute carrier family 15 member 1. The series can be described thus: Drug uptake in CHOK1 cells expressing human PEPT1 at 2 uM after 10 mins measured per mg protein by HPLC coupled with radiodetection analysis. To be noted: cho-k1, 10 min. Type of series: ADME, cell-based. The method, boiled down: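 Transporter functionality check: 2 µM [3H]Gly-Sar was incubated for 10 min at 37°C, pH 6, in KH/MES buffer with CHO-PEPT1 versus CHO-K1 cells. Intracellular radioactivity in Triton X-100 lysates was expressed as pmol/mg protein (BCA). Six independent experiments, triplicate wells.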

A short description of series [3]: Drug uptake in CHOK1 cells at 2 uM after 10 mins measured per mg protein by HPLC coupled with radiodetection analysis. It counts as ADME, cell-based, Cricetulus griseus. Conditions: chinese hamster, cho-k1, 10 min; call rule not given here. An outline of the steps:
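CHO-K1 cells given 2 μM [3H]Gly-Sar in KH buffer at pH 6 for 10 min at 37°C. Ice-cold PBS-BSA quench, then washes and Triton lysis. Scintillation counts expressed as pmol/mg protein (BCA). n=6 experiments.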

Series [4] is described as follows: Drug uptake in CHOK1 cells at 2 uM at pH 4 to 8 after 10 mins by HPLC coupled with radiodetection analysis. It counts as ADME, cell-based, Cricetulus griseus. To be noted: chinese hamster, cho-k1, pH 4, 10 min. The method, boiled down:
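[3H]Gly-Sar at 2 μM in KH buffer over pH 4-8, incubated with CHO-K1 cells for 10 min at 37°C. Accumulated radioactivity in cell lysates counted and normalised to protein. Three independent experiments.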

Where a SMILES comes first, the peptide text is derived from it. [ ]: non-standard residue; d: D form. Sar = CNCC(=O)O

Take `CN(CC(=O)O)C(=O)CN` [GLYCYLSARCOSINE] (H-Gly-[Sar]-OH): the Drug uptake entry is “tde” in series [1], 182 pmol in series [2], 1.1 pmol in series [3] and “Active” in series [4].

The values above are taken from ChEMBL document CHEMBL3526035, “Role of the intestinal peptide transporter PEPT1 in oseltamivir absorption: in vitro and in vivo studies” (Drug Metab Dispos, 2012).
